From ChEMBL document CHEMBL3352189 (J Med Chem, 2014)
The source made the active and inactive calls. No cut-off for these calls is given here.

Experiments:
[1] = biological target: Glucocorticoid receptor (Homo sapiens) (UniProt P04150); test: Displacement of [3H]dexamethasone from human glucocorticoid receptor at 10 uM
[2] = Plasma concentration in C57BL/6 mouse at 5 mg/kg, ip administered as single dose measured after 120 mins by LC/MS analysis based RACE assay; assay type: ADME, organism-based; design: dose 5 mg/kg, route intraperitoneal
Method in brief: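 Single intraperitoneal dose of 1, 5 or 10 mg/kg given to C57BL/6 mice, 3 mice per dose and time point, with a vehicle-control cohort. Plasma was sampled at 20 and 120 min post-dose and drug level measured by LC/MS. Each time point averaged two injections (<20% difference); values are means ± standard deviation in μM.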

[3] = biological target: 5-hydroxytryptamine receptor 1A (Homo sapiens) (UniProt P08908); test: Displacement of [3H]8-OH-DPAT from human 5HT1A receptor at 10 uM
Chain of 5-hydroxytryptamine receptor 1A (Homo sapiens) (P08908 whole entry): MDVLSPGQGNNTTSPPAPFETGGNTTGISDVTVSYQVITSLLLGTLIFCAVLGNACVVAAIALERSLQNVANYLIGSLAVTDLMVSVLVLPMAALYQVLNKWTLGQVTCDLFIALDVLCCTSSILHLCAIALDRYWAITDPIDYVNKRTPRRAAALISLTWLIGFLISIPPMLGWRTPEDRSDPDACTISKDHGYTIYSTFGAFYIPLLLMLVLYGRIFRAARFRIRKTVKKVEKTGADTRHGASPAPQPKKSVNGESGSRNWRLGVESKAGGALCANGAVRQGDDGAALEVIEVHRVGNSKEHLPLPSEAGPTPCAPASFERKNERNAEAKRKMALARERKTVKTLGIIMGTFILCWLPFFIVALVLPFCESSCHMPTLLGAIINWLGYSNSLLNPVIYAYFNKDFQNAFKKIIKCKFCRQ

CYP2C19 = CYP2C19 (Homo sapiens, UniProt P33261); test: Inhibition of human CYP2C19 at 10 uM; assay type: ADME
Chain of CYP2C19 (P33261 whole entry): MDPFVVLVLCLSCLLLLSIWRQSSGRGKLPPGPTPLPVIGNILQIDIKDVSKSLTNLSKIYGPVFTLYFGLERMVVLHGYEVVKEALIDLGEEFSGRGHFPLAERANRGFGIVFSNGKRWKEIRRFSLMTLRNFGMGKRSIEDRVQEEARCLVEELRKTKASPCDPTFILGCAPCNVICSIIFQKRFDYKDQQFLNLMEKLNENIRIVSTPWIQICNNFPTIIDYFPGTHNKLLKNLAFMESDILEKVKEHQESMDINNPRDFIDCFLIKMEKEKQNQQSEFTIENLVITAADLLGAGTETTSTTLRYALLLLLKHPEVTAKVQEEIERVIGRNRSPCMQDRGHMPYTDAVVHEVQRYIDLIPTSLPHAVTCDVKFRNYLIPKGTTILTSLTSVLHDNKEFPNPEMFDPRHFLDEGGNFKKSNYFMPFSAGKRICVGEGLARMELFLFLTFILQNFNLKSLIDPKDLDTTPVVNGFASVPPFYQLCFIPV

[4] = biological target: L-type calcium channel, benzothiazepine site (Rattus norvegicus, UniProt P22002+P27732+Q02485); test: Displacement of [3H]diltiazem from rat calcium channel L-Type benzothiazepine site at 10 uM; assay type: protein assay; conditions: probe [3H]diltiazem
[5] = Protein binding in human plasma at 10 uM; assay type: ADME, cell-free; conditions: read-out: PPB (converted)
[6] = biological target: Cannabinoid receptor 1 (Homo sapiens) (UniProt P21554); test: Displacement of [3H]SR141716A from human CB1 receptor at 10 uM
[7] = Cytotoxicity against african green monkey Vero 76 cells after 3 days by Celltiter-Glo reagent based assay; assay type: cell-based; conditions: chlorocebus sabaeus, vero 76, 72 h
Method in brief: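 Vero 76 cells were seeded overnight at 12 000/well and given an 8-point 2-fold compound series (20 mM DMSO stock) in EMEM/10% FBS with no virus. Viability was read by CellTiter-Glo after 3 days relative to untreated cells. Run in duplicate; CC50 from a four-parameter logistic or sigmoidal fit.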

[8] = biological target: Histamine H2 receptor (Homo sapiens) (UniProt P25021); test: Displacement of [125I]aminopotentidine from human histamine H2 receptor at 10 uM
Chain of Histamine H2 receptor (Homo sapiens) (P25021 whole entry): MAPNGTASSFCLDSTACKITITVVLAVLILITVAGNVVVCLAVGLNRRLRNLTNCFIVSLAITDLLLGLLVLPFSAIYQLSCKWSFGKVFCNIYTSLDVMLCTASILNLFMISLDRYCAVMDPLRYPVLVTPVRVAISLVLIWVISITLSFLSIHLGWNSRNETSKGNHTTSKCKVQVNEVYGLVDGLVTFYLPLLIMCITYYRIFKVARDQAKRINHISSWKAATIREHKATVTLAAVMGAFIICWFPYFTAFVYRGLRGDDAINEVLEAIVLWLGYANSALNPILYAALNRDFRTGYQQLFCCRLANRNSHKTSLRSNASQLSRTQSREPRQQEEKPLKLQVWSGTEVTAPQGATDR

[9] = Chemical stability in presence of 5x DTT assessed as parent compound remaining incubated for 8 hrs; assay type: physicochemical; conditions: read-out: Stability
[10] = biological target: Histamine H1 receptor (Homo sapiens) (UniProt P35367); test: Displacement of [3H]pyrilamine from human histamine H1 receptor at 10 uM
[11] = biological target: Androgen receptor (Rattus norvegicus) (UniProt P15207); test: Displacement of [3H]mibolerone from rat androgen receptor at 10 uM
[12] = biological target: Acetylcholine receptor subunit alpha (Homo sapiens) (UniProt P02708); test: Displacement of [125I]alpha-Bungarotoxin from human nAchR alpha1 bungarotoxin binding site at 10 uM
[13] = biological target: 5-hydroxytryptamine receptor 2B (Homo sapiens) (UniProt P41595); test: Displacement of [3H]lysergic acid diethylamide from human 5HT2B receptor at 10 uM
[14] = biological target: Adenosine receptor A3 (Homo sapiens) (UniProt P0DMS8); test: Displacement of [125I]AB-MECA from human adenosine A3 receptor at 10 uM
Chain of Adenosine receptor A3 (Homo sapiens) (P0DMS8 whole entry): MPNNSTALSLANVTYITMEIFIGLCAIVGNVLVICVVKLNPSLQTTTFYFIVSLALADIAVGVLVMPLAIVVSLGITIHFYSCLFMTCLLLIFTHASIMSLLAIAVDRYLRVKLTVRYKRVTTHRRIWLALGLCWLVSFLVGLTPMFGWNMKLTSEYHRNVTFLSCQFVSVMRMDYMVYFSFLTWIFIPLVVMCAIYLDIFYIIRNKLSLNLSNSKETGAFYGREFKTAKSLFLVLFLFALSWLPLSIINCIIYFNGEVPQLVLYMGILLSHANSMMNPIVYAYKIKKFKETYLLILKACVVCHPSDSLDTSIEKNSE

[15] = biological target: Beta-2 adrenergic receptor (Homo sapiens) (UniProt P07550); test: Displacement of [3H]CGP-12177 from human adrenergic beta2 receptor at 10 uM
Chain of Beta-2 adrenergic receptor (Homo sapiens) (P07550 whole entry, looked up): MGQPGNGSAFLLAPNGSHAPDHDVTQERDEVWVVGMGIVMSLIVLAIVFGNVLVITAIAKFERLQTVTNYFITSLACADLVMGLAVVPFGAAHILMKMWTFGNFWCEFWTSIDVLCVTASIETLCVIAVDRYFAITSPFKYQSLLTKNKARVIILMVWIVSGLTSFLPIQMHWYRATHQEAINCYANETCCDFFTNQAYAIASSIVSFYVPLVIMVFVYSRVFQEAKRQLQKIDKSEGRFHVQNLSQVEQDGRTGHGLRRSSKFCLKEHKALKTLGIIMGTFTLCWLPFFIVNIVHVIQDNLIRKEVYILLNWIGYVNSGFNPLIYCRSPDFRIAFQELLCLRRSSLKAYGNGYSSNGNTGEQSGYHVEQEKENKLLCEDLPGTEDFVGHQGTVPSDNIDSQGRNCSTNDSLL

CYP2D6 = CYP2D6 (Homo sapiens, UniProt P10635); test: Inhibition of human CYP2D6 at 10 uM; assay type: ADME
Chain of CYP2D6 (P10635 whole entry): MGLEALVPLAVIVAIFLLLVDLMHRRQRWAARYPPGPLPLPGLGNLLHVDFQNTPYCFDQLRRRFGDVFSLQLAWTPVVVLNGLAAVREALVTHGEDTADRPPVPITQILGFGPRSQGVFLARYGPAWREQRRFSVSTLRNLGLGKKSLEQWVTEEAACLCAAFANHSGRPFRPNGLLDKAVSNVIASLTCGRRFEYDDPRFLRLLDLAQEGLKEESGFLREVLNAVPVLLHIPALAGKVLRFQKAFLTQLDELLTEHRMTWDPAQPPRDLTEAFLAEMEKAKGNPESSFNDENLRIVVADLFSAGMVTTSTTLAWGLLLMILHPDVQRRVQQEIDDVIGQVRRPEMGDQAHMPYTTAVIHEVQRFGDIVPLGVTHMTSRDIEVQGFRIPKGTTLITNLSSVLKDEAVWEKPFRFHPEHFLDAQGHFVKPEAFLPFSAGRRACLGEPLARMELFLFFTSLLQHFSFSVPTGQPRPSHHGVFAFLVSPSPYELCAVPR

[16] = Drug concentration in C57BL/6 mouse brain at 10 mg/kg, ip administered as single dose measured after 120 mins by LC/MS analysis based RACE assay; assay type: ADME, organism-based; design: dose 10 mg/kg, route intraperitoneal; conditions: read-out: Drug uptake
Method in brief: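 Brain tissue taken at the terminal 120 min point after one intraperitoneal dose (1, 5 or 10 mg/kg) in C57BL/6 mice, 3 per group, with a vehicle cohort. Drug level measured by LC/MS, averaging two injections per sample; reported as mean ± standard deviation, μM.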

Mus musculus = test: Toxicity in Venezuelan equine encephalitis virus TC83 infected C3H/HeN mouse assessed as induction of lethargy at 5 mg/kg/day, ip BID for 4 days; assay type: organism-based; design: route intraperitoneal; conditions: in vivo, 96 h
[17] = biological target: Glutamate NMDA receptor (Rattus norvegicus) (UniProt P35439+Q00959+Q00960+Q00961+Q62645+Q8VHN2+Q9R1M7); test: Displacement of [3H]TCP from rat NMDA receptor phencyclidine binding site binding site at 10 uM; assay type: protein-complex assay
[18] = biological target: Alpha-1D adrenergic receptor (Homo sapiens) (UniProt P25100); test: Displacement of [3H]prazosin from human adrenergic alpha1D receptor at 10 uM
Chain of Alpha-1D adrenergic receptor (Homo sapiens) (P25100 whole entry): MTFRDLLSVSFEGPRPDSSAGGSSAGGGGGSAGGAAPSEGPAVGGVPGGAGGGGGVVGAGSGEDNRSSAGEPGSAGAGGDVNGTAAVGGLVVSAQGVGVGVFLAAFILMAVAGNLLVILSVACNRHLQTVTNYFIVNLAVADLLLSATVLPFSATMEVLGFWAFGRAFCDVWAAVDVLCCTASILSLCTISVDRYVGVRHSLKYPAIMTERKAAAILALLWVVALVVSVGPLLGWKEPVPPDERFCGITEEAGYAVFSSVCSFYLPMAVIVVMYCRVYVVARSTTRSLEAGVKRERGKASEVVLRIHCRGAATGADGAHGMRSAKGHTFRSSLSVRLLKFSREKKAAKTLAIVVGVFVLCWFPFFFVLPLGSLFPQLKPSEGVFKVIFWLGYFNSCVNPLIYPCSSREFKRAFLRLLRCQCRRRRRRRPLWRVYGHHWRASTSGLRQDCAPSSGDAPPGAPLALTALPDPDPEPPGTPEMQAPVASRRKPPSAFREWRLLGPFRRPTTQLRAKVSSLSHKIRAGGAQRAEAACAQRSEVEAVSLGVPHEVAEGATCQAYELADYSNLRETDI

[19] = biological target: Sodium-dependent serotonin transporter (Homo sapiens) (UniProt P31645); test: Displacement of [3H]paroxetine from human SERT at 10 uM
[20] = biological target: GABA-A receptor; anion channel (Homo sapiens) (UniProt P14867+P47870+P18507+P28472+P48169+Q99928+Q9UN88+P34903+O00591+O14764+Q8N1C3+P18505+P78334+P47869+P31644+Q16445); test: Displacement of ABC from rat GABAA receptor central muscimol site at 10 uM; assay type: protein-complex assay; conditions: target entry is the homologue from another species
Rattus norvegicus [21] = species: Rattus norvegicus; test: Displacement of radioligand from rat sodium channel site 2 at 10 uM
Rattus norvegicus [22] = species: Rattus norvegicus; test: Displacement of [35S]ATP-alphaS from rat P2Y channel at 10 uM
[23] = tested on: Venezuelan equine encephalitis virus; test: Antiviral activity against Venezuelan equine encephalitis virus TC83 infected in Vero 76 cells assessed as reduction in virus-induced cytopathic effect after 2 days by Celltiter-Glo reagent based assay; assay type: functional, organism-based; conditions: TC83, Vero 76, 48 h
[24] = tested on: Venezuelan equine encephalitis virus; test: Antiviral activity against Venezuelan equine encephalitis virus TC83 infected in C3H/HeN mouse assessed as mouse survival at […], ip BID for 4 days dosed 4 hrs before viral infection (reference value: 14%); assay type: functional; conditions: route intraperitoneal
[25] = biological target: Histamine H2 receptor (Homo sapiens) (UniProt P25021); test: Displacement of [3H]N-alpha-Methylhistamine from human histamine H3 receptor at 10 uM
Rattus norvegicus [26] = species: Rattus norvegicus; test: Displacement of [125I]omega-Conotoxin GVIA from rat N-type calcium channel at 10 uM
Cricetinae = test: Displacement of [3H]glyburide from hamster KATP channel at 10 uM
[27] = biological target: Muscarinic acetylcholine receptor M3 (Homo sapiens) (UniProt P20309); test: Displacement of [3H]N-Methylscopolamine from human muscarinic M3 receptor at 10 uM
Chain of Muscarinic acetylcholine receptor M3 (Homo sapiens) (P20309 whole entry, looked up): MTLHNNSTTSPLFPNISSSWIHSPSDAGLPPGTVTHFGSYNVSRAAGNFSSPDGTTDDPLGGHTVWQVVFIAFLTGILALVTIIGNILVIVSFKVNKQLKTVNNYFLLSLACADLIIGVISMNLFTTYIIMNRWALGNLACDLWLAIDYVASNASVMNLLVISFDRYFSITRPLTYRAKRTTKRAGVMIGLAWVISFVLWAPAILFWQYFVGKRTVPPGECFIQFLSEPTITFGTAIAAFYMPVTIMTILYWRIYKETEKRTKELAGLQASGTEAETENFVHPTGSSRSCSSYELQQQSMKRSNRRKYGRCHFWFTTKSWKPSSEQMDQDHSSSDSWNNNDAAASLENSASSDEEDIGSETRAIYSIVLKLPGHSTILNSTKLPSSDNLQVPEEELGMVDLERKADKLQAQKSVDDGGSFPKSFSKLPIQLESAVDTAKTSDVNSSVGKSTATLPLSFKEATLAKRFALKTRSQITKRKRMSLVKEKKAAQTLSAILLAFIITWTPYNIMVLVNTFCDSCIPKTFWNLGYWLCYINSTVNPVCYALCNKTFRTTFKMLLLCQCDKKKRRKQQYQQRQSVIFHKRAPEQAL

[28] = tested on: Venezuelan equine encephalitis virus; test: Antiviral activity against Venezuelan equine encephalitis virus TrD infected in Vero 76 cells assessed as reduction in virus-induced cytopathic effect after 2 days by Celltiter-Glo reagent based assay; assay type: functional, organism-based; conditions: Vero 76, 48 h
[29] = tested on: Venezuelan equine encephalitis virus; test: Antiviral activity against Venezuelan equine encephalitis virus TrD infected in Vero 76 cells assessed as reduction in viral titer at 1 uM by crystal violet staining based microplaque assay relative to untreated control; assay type: functional
[30] = biological target: Substance-P receptor (Homo sapiens) (UniProt P25103); test: Displacement of [3H]substance P from human NK1 receptor 2 at 10 uM
[31] = biological target: D(2) dopamine receptor (Homo sapiens) (UniProt P14416); test: Displacement of [3H]spiperone from human dopamine D2S receptor at 10 uM
Chain of D(2) dopamine receptor (Homo sapiens) (P14416 whole entry): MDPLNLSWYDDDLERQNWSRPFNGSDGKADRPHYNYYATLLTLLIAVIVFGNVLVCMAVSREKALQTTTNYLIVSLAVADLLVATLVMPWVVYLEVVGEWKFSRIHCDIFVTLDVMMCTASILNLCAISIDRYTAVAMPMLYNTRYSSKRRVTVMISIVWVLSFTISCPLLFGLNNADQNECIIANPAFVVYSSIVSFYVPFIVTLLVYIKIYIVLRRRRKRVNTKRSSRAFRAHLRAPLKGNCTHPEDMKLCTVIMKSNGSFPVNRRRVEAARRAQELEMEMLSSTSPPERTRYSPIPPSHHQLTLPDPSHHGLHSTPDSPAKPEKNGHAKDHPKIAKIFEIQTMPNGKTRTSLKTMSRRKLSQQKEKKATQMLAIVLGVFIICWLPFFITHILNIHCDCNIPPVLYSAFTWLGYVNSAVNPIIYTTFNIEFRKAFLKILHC

Chain of Glucocorticoid receptor (Homo sapiens) (P04150 whole entry): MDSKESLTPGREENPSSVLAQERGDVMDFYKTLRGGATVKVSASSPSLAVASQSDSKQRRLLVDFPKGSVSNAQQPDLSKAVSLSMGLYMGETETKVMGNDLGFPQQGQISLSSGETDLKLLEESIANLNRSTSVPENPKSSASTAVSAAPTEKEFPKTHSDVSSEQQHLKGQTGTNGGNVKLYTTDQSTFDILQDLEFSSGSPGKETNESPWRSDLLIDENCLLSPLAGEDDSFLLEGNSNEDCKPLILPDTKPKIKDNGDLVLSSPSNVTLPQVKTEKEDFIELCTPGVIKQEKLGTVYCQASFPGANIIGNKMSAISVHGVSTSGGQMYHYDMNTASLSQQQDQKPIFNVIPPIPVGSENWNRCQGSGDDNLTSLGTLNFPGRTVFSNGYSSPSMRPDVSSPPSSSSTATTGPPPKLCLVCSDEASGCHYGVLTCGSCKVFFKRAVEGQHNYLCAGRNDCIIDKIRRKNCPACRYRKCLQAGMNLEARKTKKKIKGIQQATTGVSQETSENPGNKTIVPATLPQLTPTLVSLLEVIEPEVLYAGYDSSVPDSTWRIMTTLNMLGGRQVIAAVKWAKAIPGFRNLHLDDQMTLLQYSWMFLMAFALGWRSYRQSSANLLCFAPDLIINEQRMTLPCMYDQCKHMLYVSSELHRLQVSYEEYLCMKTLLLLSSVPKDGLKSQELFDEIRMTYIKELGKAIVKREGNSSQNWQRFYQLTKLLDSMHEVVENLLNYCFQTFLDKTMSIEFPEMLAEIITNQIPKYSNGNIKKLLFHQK

For `CN1CCN(C)/C(=N/c2ccc([N+](=O)[O-])cc2C(=O)Nc2ccccc2)C1`, the inhibition [1] was 10.2%, the concentration at 2 h [2] was 290 nM and the inhibition [3] was 2.12%. It also gave an inhibition at 10 µM (CYP2C19) of 17%, an inhibition at 10 µM [4] of 7.06% and a fraction unbound at 10 µM [5] of 0.23. The inhibition [6] was -2.06%, the CC50 [7] was > 50000 nM and the inhibition [8] was 20.4%. The remaining at 8 h [9] was 99%, the inhibition [10] was 12.3% and the inhibition [11] was 1.1%. The inhibition [12] was 0.62%, the inhibition [13] was 10% and the inhibition [14] was 26.7%. For the same molecule, the inhibition [15] was 6.39%, the inhibition at 10 µM (CYP2D6) was 28% and the concentration at 2 h [16] was 350 nM. For the same molecule, the Activity (Mus musculus) was “Non-toxic”, the inhibition [17] was 9.28% and the inhibition [18] was -7.82%. The inhibition [19] was -5.97%, the inhibition [20] was 0.52% and the inhibition (Rattus norvegicus [21]) was 9.27%. For the same molecule, the inhibition (Rattus norvegicus [22]) was 6.41%, the EC50 [23] was 30 nM and the survival at […] [24] was 127%. For the same molecule, the inhibition [25] was 15.8%, the inhibition (Rattus norvegicus [26]) was 22.7% and the inhibition (Cricetinae) was 4.77%. The inhibition [27] was 3%, the EC50 [28] was 40 nM and the inhibition [29] was “Active”. For the same molecule, the inhibition [30] was 8.19% and the inhibition [31] was 9.08%.
